In ChEMBL document CHEMBL4351001, “2-Aminoimidazole-based antagonists of the 5-HT6 receptor - A new concept in aminergic GPCR ligand design” (Eur J Med Chem, 2019):

Assays:
[1] = Solubility of compound in water; format: physicochemical; conditions: buffer
[2] = biological target: T1, 5-hydroxytryptamine receptor 1A (Homo sapiens, UniProt P08908); test: Displacement of [3H]-8-OH-DPAT from human 5HT1A receptor expressed in HEK293 cells incubated for 1 hr by liquid scintillation counter method; format: cell-based
T1 sequence (P08908 whole entry): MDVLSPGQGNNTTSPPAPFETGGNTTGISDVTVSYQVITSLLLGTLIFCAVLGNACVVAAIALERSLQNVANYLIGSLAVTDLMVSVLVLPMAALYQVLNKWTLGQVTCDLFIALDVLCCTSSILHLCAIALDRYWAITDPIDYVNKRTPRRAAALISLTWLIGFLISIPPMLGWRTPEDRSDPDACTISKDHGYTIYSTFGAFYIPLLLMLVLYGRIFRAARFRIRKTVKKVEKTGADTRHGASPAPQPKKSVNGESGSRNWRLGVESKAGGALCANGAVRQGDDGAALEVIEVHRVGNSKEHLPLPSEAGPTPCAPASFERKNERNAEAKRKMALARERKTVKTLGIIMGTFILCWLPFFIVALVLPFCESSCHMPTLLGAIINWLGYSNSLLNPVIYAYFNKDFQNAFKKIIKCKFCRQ
Procedure, shortened: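 HEK293 cells stably expressing human 5-HT1AR; membranes in 50 mM Tris–HCl, 0.1 mM EDTA, 4 mM MgCl2, 10 μM pargyline, 0.1% ascorbate; incubated 1 h at room temperature, then filtered. Nonspecific binding defined with 10 μM 5-HT.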

[3] = biological target: 5-hydroxytryptamine receptor 2A (Homo sapiens, UniProt P28223); test: Displacement of [3H]ketanserin from human 5HT2A receptor expressed in CHOK1 cells incubated for 1 hr by liquid scintillation counter method; format: cell-based
D(2) dopamine receptor = D(2) dopamine receptor (Homo sapiens, UniProt P14416); test: Displacement of [3H]-methylspiperone from human D2 long receptor expressed in HEK293 cells measured after 1 hr by liquid scintillation counter method; format: cell-based
Procedure, shortened: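 HEK293 membranes stably expressing human D2L receptor, incubated 1 h at 37°C, then filtered and retained radioactivity counted; (+)-butaclamol 1 μM defines nonspecific binding. Tested in triplicate at 7–8 concentrations (10⁻¹¹–10⁻⁴ M); Ki via Cheng-Prusoff, averaged over at least two independent experiments.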

[4] = biological target: 5-hydroxytryptamine receptor 6 (Homo sapiens, UniProt P50406); test: Displacement of [3H]LSD from human 5HT6 receptor expressed in HEK293 cells measured after 1 hr by liquid scintillation counter method; format: cell-based
[5] = biological target: 5-hydroxytryptamine receptor 7 (Homo sapiens, UniProt P34969); test: Displacement of [3H]-5-CT from human 5HT7 receptor expressed in HEK293 cells measured after 1 hr by liquid scintillation counter method; format: cell-based
in vitro [6] = conditions: rat
[7] = biological target: T2, Alpha-1A adrenergic receptor (Rattus norvegicus) (UniProt P43140); test: Displacement of [3H] prazosin from rat alpha 1A adrenergic receptor at 10^-6 M measured after 60 mins by scintillation counter method relative to control
T2 sequence (whole entry): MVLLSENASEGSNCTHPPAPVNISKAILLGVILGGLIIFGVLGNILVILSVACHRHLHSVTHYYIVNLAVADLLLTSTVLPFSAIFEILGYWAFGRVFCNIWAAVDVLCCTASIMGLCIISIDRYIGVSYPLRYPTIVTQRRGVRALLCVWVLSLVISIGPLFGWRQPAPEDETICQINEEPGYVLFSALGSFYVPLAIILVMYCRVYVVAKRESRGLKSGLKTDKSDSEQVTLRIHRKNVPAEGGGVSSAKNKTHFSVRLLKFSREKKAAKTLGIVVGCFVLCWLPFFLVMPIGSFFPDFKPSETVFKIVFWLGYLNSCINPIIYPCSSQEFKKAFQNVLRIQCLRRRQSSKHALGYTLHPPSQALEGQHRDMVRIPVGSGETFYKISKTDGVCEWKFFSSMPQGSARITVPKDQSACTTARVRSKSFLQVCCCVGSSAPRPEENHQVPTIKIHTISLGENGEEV

[8] = biological target: Histamine H1 receptor (Homo sapiens) (UniProt P35367); test: Displacement of [3H] pyrilamine from human recombinant H1 histamine receptor at 10^-6 M measured after 60 mins by scintillation counting method relative to control
[9] = Stability of compound in rat liver microsomes; format: ADME, Microsome
Procedure, shortened: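 Incubation in triplicate with rat liver microsomes at 37°C with NADP, G6P, G6P dehydrogenase and MgCl2. Verapamil and donepezil served as microsomal activity standards.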

in vitro [10] = conditions: rat, microsomes

5-hydroxytryptamine receptor 2A, sequence (P28223 whole entry): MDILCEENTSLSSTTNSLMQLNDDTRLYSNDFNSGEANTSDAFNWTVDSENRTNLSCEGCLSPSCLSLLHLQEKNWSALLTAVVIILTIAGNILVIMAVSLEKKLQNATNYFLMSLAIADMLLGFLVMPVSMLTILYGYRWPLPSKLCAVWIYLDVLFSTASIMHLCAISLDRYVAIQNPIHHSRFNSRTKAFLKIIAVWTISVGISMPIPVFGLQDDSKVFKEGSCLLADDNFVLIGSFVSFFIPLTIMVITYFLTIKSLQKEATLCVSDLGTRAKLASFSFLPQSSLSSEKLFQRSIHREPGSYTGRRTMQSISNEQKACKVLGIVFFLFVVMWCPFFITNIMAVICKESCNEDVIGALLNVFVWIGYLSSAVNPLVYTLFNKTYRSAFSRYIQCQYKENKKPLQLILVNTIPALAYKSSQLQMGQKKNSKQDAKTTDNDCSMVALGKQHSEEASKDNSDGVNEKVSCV
5-hydroxytryptamine receptor 6, sequence (P50406 whole entry): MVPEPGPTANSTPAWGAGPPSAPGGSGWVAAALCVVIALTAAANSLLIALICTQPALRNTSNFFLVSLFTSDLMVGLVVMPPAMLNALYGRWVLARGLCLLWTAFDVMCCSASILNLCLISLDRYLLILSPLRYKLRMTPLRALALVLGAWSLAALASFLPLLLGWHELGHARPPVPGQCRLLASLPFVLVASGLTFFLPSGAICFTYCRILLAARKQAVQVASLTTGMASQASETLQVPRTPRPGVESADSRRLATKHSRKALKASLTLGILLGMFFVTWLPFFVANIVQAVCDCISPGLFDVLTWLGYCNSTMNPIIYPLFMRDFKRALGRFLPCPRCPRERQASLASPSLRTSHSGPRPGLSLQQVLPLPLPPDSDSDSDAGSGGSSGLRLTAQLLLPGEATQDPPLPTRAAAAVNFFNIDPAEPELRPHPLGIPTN
5-hydroxytryptamine receptor 7, sequence (P34969 whole entry): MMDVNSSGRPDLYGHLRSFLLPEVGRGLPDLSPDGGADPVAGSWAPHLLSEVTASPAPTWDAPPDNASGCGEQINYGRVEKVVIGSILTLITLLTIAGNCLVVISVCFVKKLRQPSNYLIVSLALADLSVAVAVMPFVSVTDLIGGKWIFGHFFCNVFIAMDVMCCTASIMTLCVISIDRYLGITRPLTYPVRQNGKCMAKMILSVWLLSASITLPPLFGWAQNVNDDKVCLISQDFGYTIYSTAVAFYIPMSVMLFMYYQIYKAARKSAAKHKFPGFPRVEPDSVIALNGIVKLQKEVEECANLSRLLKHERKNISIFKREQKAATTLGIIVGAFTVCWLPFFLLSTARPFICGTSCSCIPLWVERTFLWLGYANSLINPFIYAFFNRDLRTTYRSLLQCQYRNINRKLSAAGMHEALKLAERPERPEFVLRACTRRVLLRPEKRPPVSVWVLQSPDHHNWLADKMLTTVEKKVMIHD
D(2) dopamine receptor, sequence (P14416 whole entry): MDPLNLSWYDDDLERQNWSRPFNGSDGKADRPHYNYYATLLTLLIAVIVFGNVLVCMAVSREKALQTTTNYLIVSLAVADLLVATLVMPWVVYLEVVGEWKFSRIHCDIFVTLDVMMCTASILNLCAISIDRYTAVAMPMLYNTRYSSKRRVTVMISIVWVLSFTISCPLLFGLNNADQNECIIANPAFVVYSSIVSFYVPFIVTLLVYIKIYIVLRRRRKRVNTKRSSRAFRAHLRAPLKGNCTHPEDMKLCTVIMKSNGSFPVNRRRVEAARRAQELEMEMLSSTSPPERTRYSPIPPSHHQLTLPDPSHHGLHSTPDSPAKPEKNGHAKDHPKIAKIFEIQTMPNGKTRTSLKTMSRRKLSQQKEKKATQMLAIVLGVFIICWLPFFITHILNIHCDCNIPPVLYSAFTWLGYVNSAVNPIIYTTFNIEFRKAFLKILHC
Histamine H1 receptor (Homo sapiens), sequence (P35367 whole entry): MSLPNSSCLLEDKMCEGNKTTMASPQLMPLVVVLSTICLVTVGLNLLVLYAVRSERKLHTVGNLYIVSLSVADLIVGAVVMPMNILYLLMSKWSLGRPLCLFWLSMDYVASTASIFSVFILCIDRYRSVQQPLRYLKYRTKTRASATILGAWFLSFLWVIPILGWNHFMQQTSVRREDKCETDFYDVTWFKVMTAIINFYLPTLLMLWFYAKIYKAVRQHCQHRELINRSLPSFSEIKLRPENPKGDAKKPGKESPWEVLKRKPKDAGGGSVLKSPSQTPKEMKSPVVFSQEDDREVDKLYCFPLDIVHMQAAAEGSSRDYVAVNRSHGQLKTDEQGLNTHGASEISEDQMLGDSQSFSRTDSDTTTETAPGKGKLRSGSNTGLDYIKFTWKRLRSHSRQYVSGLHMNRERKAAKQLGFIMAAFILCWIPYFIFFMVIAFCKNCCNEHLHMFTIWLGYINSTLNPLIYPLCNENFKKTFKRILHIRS

Compound	solubility [1]	Ki ([3]; read-out: Ki)	Ki ([2]; read-out: Ki)	further results
COc1ccc2c(c1)c(-c1nc(N)sc1C)cn2S(=O)(=O)c1ccc2ccccc2c1	Insoluble	–	–	–
Fc1ccc2c(CCNCc3cccc(OCC(F)(F)C(F)F)c3)c[nH]c2c1 [IDALOPIRDINE]	–	–	–	microsomal CLint (in vitro [6]; microsomes): 99.3 µL/min/mg
CC(=O)Nc1nc(C)c(-c2ccc3ccn(S(=O)(=O)c4ccccc4)c3c2)[nH]1	–	> 10 µM	–	inhibition [7]: -4.2%; inhibition [8]: -1.9%
CC(=O)N1CCn2c1nc(C)c2-c1cn(S(=O)(=O)c2ccccc2)c2ccccc12	Insoluble	> 10 µM	> 10 µM	–
CCC(=O)Nc1nc(C)c(-c2cccc3c2ccn3S(=O)(=O)c2ccccc2)[nH]1	Insoluble	> 10 µM	> 10 µM	–
CCC(=O)Nc1nc(C)c(-c2cn(S(=O)(=O)c3ccc4ccccc4c3)c3ccc(OC)cc23)[nH]1	Insoluble	> 10 µM	–	–
CCC(=O)Nc1nc(C)c(-c2cn(S(=O)(=O)c3cccc4ccccc34)c3ccccc23)[nH]1	Insoluble	> 10 µM	–	–
COc1ccc2c(c1)c(-c1cnc(N)[nH]1)cn2S(=O)(=O)c1cccc(F)c1.Cl	Soluble	–	–	–
O=S(=O)(c1ccccc1)c1cnc2c(N3CCNCC3)cccc2c1 [INTEPIRDINE]	–	–	–	microsomal CLint (in vitro [6]; liver microsomes): 6.6 µL/min/mg
COc1ccc2c(c1)c(-c1[nH]c(NC(C)=O)nc1C)cn2S(=O)(=O)c1cccc2ccccc12	Insoluble	> 10 µM	–	–
COc1ccc2c(c1)c(-c1[nH]c3cccc[n+]3c1C)cn2S(=O)(=O)c1ccccc1.[Br-]	Soluble	> 10 µM	–	–
Cl.Nc1ncc(-c2cn(S(=O)(=O)c3ccccc3)c3ccccc23)[nH]1	Soluble	0.891 µM	0.126 µM	–
COc1ccc2c(c1)c(-c1[nH]c3nccc[n+]3c1C)cn2S(=O)(=O)c1ccccc1.[Br-]	Soluble	> 10 µM	> 10 µM	–
COc1ccc2c(c1)c(-c1[nH]c(NC(C)=O)nc1C)cn2S(=O)(=O)c1ccc2ccccc2c1	Insoluble	> 10 µM	–	–
COc1ccc2c(c1)c(-c1[nH]c(NC(C)=O)nc1C)cn2S(=O)(=O)c1ccccc1	Insoluble	> 10 µM	> 10 µM	–
O=S(=O)(c1ccccc1)n1cc(-c2c[n+]3cccnc3[nH]2)c2ccccc21.[Br-]	Soluble	> 10 µM	> 10 µM	Ki [4]: 0.05 µM; Ki ([5]; read-out: Ki): > 10 µM; Stability [9]: Unstable; microsomal CLint (in vitro [6]; microsomes): 230 µL/min/mg; half-life (in vitro [10]): 6 min
CCc1nc(NC(C)=O)[nH]c1-c1cn(S(=O)(=O)c2ccccc2)c2ccc(OC)cc12	Insoluble	> 10 µM	> 10 µM	–
COc1ccc2c(c1)c(-c1nc(N)sc1C)cn2S(=O)(=O)c1ccccc1	Insoluble	2.46 µM	–	–
COc1ccc2c(c1)c(-c1[nH]c(N)nc1C)cn2S(=O)(=O)c1cccc(F)c1.Cl	Soluble	1.12 µM	> 10 µM	–
Cc1sc(N)nc1-c1cn(S(=O)(=O)c2cccc3ccccc23)c2ccccc12	Insoluble	–	–	Ki ([2]; hek293): Not Active; Ki [3]: Not Active
CCc1nc(NC(C)=O)[nH]c1-c1cn(S(=O)(=O)c2ccccc2)c2ccccc12	Insoluble	> 10 µM	–	–
COc1ccc2c(c1)c(-c1[nH]c(NC(=O)Cc3ccccc3)nc1C)cn2S(=O)(=O)c1ccccc1	Insoluble	> 10 µM	–	Ki (D(2) dopamine receptor): > 10 µM; Ki [4]: 0.003 µM; Ki ([5]; read-out: Ki): > 10 µM
CCC(=O)Nc1nc(C)c(-c2cn(S(=O)(=O)c3cccc(F)c3)c3ccc(OC)cc23)[nH]1	Insoluble	> 10 µM	> 10 µM	–
COc1ccc2c(c1)c(-c1[nH]c(NC(C)=O)nc1C)cn2S(=O)(=O)c1cccc(F)c1	Insoluble	> 10 µM	> 10 µM	–
COc1ccc2c(c1)c(-c1nc(N)sc1C)cn2S(=O)(=O)c1cccc2ccccc12	Insoluble	–	–	–
COc1ccc2c(c1)c(-c1[nH]c(N)nc1C)cn2S(=O)(=O)c1cccc2ccccc12	–	1.66 µM	> 10 µM	–
COc1ccc2c(c1)c(-c1cnc(NC(C)=O)[nH]1)cn2S(=O)(=O)c1cccc(F)c1	Insoluble	> 10 µM	–	–
CC(=O)N1CCCn2c1nc(C)c2-c1cn(S(=O)(=O)c2ccccc2)c2ccccc12	Insoluble	> 10 µM	> 10 µM	–
COc1ccc2c(c1)c(-c1c(C)nc(N)n1CC(F)F)cn2S(=O)(=O)c1ccccc1	Insoluble	3.24 µM	–	Ki ([2]; hek293): Not Active; Ki (D(2) dopamine receptor): 3.8 µM; Ki [4]: 0.157 µM; Ki ([5]; hek293): Not Active

Now from value to molecule, other results behind:

solubility [1]	Compound	Ki ([3]; read-out: Ki)	Ki ([2]; read-out: Ki)	further results
Insoluble	COc1ccc2c(c1)c(-c1[nH]c(NCCc3ccccc3)nc1C)cn2S(=O)(=O)c1ccccc1	1.91 µM	–	Ki ([2]; hek293): Not Active; Ki (D(2) dopamine receptor): 2.14 µM; Ki [4]: 0.083 µM; Ki ([5]; hek293): Not Active
Insoluble	CCC(=O)Nc1nc(C)c(-c2ccc3ccn(S(=O)(=O)c4ccccc4)c3c2)[nH]1	7.41 µM	–	–
Soluble	CCc1nc(N)[nH]c1-c1cn(S(=O)(=O)c2ccccc2)c2ccccc12.Cl	0.107 µM	–	–
Insoluble	COc1ccc2c(c1)c(-c1cnc(NC(C)=O)[nH]1)cn2S(=O)(=O)c1ccccc1	–	> 10 µM	–
Insoluble	CC(=O)Nc1nc(C)c(-c2cn(S(=O)(=O)c3cccc4ccccc34)c3ccccc23)[nH]1	–	–	–
Soluble	Cl.Nc1ncc(-c2cccc3c2ccn3S(=O)(=O)c2ccccc2)[nH]1	2.29 µM	–	–
Soluble	CCc1nc(N)[nH]c1-c1cn(S(=O)(=O)c2ccccc2)c2ccc(OC)cc12.Cl	0.661 µM	> 10 µM	–
Insoluble	CCC(=O)Nc1nc(C)c(-c2cn(S(=O)(=O)c3ccccc3)c3ccc(OC)cc23)[nH]1	–	–	Ki (D(2) dopamine receptor): > 10 µM; Ki [4]: 0.014 µM; Ki ([5]; read-out: Ki): > 10 µM; Stability [9]: Stable; microsomal CLint (in vitro [6]; microsomes): 17.1 µL/min/mg; half-life (in vitro [10]): 81 min
Insoluble	COc1ccc2c(c1)c(-c1[nH]c(NCc3ccccc3)nc1C)cn2S(=O)(=O)c1ccccc1	–	–	Ki ([2]; hek293): Not Active
Insoluble	CCC(=O)Nc1nc(C)c(-c2cn(S(=O)(=O)c3cccc4ccccc34)c3ccc(OC)cc23)[nH]1	–	–	–
Insoluble	CC(=O)Nc1ncc(-c2cn(S(=O)(=O)c3ccccc3)c3ccccc23)[nH]1	–	> 10 µM	–
Insoluble	CCC(=O)Nc1nc(CC)c(-c2cn(S(=O)(=O)c3ccccc3)c3ccc(OC)cc23)[nH]1	–	–	–
Insoluble	CC(=O)Nc1nc(C)c(-c2c(C)n(S(=O)(=O)c3ccccc3)c3ccccc23)[nH]1	–	> 10 µM	–
Soluble	COc1ccc2c(c1)c(-c1[nH]c(N)nc1C)cn2S(=O)(=O)c1ccc2ccccc2c1.Cl	1.05 µM	–	–
Soluble	COc1ccc2c(c1)c(-c1[nH]c(N)nc1C)cn2S(=O)(=O)c1ccccc1.Cl	0.676 µM	> 10 µM	–
Insoluble	Cc1sc(N)nc1-c1cn(S(=O)(=O)c2ccccc2)c2ccccc12	–	–	Ki ([2]; hek293): Not Active
